Compounds with a hit are over-represented: about 1.7% of the library has one in this group of screens.
S1P2 ag = S1P2 (human) receptor agonism | S1P2-expressing cell line, agonist reporter read-out | activation, % at 4.5 µM | 97,000 compounds, 0.46% hits; in the data active means activation above about 16%
GALR2 antag = GALR2 (human) receptor antagonism; inhibition, % at 4 µM; AID 828; O43603; GALR2-expressing cells, antagonist mode; 140,000 compounds, 0.39% hits; in the data active means inhibition above about 27%;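 further: cells stimulated with galanin 1-16 at roughly its EC80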
Target sequence (O43603 whole entry, looked up): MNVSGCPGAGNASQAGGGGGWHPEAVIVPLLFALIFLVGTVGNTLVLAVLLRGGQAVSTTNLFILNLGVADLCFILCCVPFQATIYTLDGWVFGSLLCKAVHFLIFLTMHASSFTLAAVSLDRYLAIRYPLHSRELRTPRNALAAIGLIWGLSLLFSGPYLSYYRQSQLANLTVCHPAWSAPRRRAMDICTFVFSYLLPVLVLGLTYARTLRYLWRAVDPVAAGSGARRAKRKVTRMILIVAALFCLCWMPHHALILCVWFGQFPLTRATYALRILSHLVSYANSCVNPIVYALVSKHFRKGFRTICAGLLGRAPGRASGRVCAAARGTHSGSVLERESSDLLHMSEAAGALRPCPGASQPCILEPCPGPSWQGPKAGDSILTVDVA
Rev-RRE block = inhibitors of HIV-1 Rev-RRE RNA interaction; 97,000 compounds, 0.79% hits; P05866; Rev peptide-RRE RNA binding, FRET; inhibition, % at 8 µM; AID 704;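 active means inhibition above the screen-wide mean plus 3 SD, cut at about 35% in these data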
Target sequence (P05866 whole entry, looked up): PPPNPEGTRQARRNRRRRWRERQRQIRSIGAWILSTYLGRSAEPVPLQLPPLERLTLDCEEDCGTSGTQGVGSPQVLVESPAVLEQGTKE
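Assay system: Rev peptide and RRE RNA, both fluorescently labelled; times: 5 min preincubation and 15 min binding, 25 °C; detection: FRET, ex 480 nm, em 540 and 671 nm; read-out basis: % inhibition from 671/540 nm acceptor-to-donor ratio, scaled between controls; benchmarks: DMSO low control, neomycin B high control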
S1P2 blocker = antagonists of human S1P2 receptor; cell-based S1P2 antagonist assay, inhibition at 5 uM; inhibition, % at 5 µM; 97,000 compounds, 0.21% hits; AID 736; in the data active means inhibition above about 45%;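 further: CRE beta-lactamase reporter cells expressing human S1P2 stimulated with S1P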
EphB4 antag = antagonists of human EphB4-ephrin-B2 interaction; inhibition, % at 7 µM; AID 720; EphB4 LBD / TNYL-RAW-Alexa532 peptide, fluorescence polarization; 97,000 compounds, 0.15% hits;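 active means inhibition above the screen-wide mean inhibition plus 3 SD, cut at about 15% in these data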
GALR2 ag = GALR2 (human) receptor agonism; activation, % (no concentration beside the values); GALR2-expressing cells, agonist activation read-out; 140,000 compounds, 0.48% hits; in the data active means activation above about 5%, passing the limit was not always enough
A number is an active result; [ ] = dose if it differs, or a comment.

`CCCCCc1c(C)c(C#N)c2nc3ccccc3n2c1-n1ccnc1C` gave S1P2 ag inactive, GALR2 antag inactive, Rev-RRE block inactive, S1P2 blocker inactive, EphB4 antag inactive and GALR2 ag inactive.
Screening CC(C)c1ccc(/C=C2\CC/C(=C\C=N\N(C)C)C2=O)cc1 returned S1P2 ag inactive, GALR2 antag inactive, Rev-RRE block 46, S1P2 blocker inactive, EphB4 antag inactive and GALR2 ag inactive.
Screening C=CCn1c(=O)/c(=C/c2ccc(O)cc2)s/c1=C(/C#N)c1nnc2n1CCCCC2 returned S1P2 ag inactive, GALR2 antag inactive, Rev-RRE block 73.5, S1P2 blocker inactive, EphB4 antag inactive and GALR2 ag inactive.
For Cc1ccc(/C=C2/NC(=O)N(Cc3ccc(Br)cc3)C2=O)o1 the results were GALR2 antag inactive and GALR2 ag 6.1.
Screening CCOC(=O)N1CCN(C(=O)c2cnc(Nc3ccccc3OC)c3ccccc23)CC1 returned GALR2 antag inactive and GALR2 ag 7.0.
`O=C1c2ccccc2-c2onc3ccc(NCc4ccco4)c1c23` gave GALR2 antag inactive and GALR2 ag inactive.
Cc1ccccc1-c1cc(C(=O)Nc2sc(C)c(C)c2C(N)=O)c2ccccc2n1 was read as S1P2 ag 17.5, GALR2 antag inactive, Rev-RRE block inactive, S1P2 blocker inactive, EphB4 antag inactive and GALR2 ag inactive.
`Cc1ccc(CS(=O)(=O)CCC(=O)NCCCOC(C)C)cc1` gave S1P2 ag inactive, GALR2 antag inactive, Rev-RRE block inactive, S1P2 blocker inactive, EphB4 antag inactive and GALR2 ag inactive.
Screening CCOc1ccc(C2C=C(c3ccccc3)Nc3ncnn32)cc1 (stereo not drawn) returned S1P2 ag inactive, GALR2 antag inactive, Rev-RRE block 40, S1P2 blocker inactive, EphB4 antag inactive and GALR2 ag inactive.
N#CCC(=O)N1CCCCCC1 was read as S1P2 ag inactive, GALR2 antag inactive, Rev-RRE block inactive, S1P2 blocker inactive, EphB4 antag inactive and GALR2 ag inactive.
Cc1cc(C)c2c(N)c(C(=O)Nc3nccs3)sc2n1 was read as S1P2 ag inactive, GALR2 antag inactive, Rev-RRE block inactive, S1P2 blocker inactive, EphB4 antag inactive and GALR2 ag inactive.
Screening Cc1noc2ncnc(Oc3ccccc3)c12 returned S1P2 ag inactive, GALR2 antag inactive, Rev-RRE block inactive, S1P2 blocker inactive, EphB4 antag inactive and GALR2 ag inactive.
For Cc1ccc(C)c(NS(=O)(=O)c2cc(C(=O)Nc3ccccc3-c3ccccc3)ccc2Cl)c1 the results were S1P2 ag inactive, GALR2 antag inactive, Rev-RRE block inactive, S1P2 blocker inactive, EphB4 antag inactive and GALR2 ag inactive.
Cc1cc(Br)ccc1OCCCCNCCO was read as S1P2 ag 69, GALR2 antag inactive, Rev-RRE block inactive, S1P2 blocker inactive, EphB4 antag inactive and GALR2 ag inactive.
`O=C(c1ccccc1)c1c(O)nc(-c2ccccc2)n(-c2ccccc2)c1=O` gave GALR2 antag inactive and GALR2 ag inactive.
Screening O=C(Nc1cccc(NC(=S)NC(=O)c2cccs2)c1)c1ccccc1 returned GALR2 antag inactive and GALR2 ag inactive.
For O=C(Nc1c2ccccc2nc2ccccc12)C(Cl)(Cl)Cl the results were S1P2 ag 18, GALR2 antag inactive, Rev-RRE block inactive, S1P2 blocker inactive, EphB4 antag inactive and GALR2 ag inactive.
`Cc1ccc(S(=O)(=O)CCC(=O)O)cc1C` gave S1P2 ag inactive, GALR2 antag inactive, Rev-RRE block inactive, S1P2 blocker inactive, EphB4 antag inactive and GALR2 ag inactive.
Screening C=CCN(c1ccccc1)S(=O)(=O)c1cccc(C(=O)Oc2ccc3c(C)cc(=O)oc3c2)c1 returned GALR2 antag inactive and GALR2 ag inactive.
For Cc1ccccc1-c1nc2ccccc2[nH]1 the results were S1P2 ag inactive, GALR2 antag inactive, Rev-RRE block inactive, S1P2 blocker inactive, EphB4 antag inactive and GALR2 ag inactive.
For Cc1c(/C=N/n2cnnc2)c2ccccc2n1CCOc1ccc(Cl)cc1 the results were S1P2 ag inactive, GALR2 antag inactive, Rev-RRE block inactive, S1P2 blocker inactive, EphB4 antag inactive and GALR2 ag inactive.
For C=CCNC1=C(Cl)C(=O)N(c2ccccc2Cl)C1=O the results were S1P2 ag inactive, GALR2 antag inactive, Rev-RRE block inactive, S1P2 blocker inactive, EphB4 antag inactive and GALR2 ag inactive.
CCCCCCc1cc2cc(C(=O)NC)c(=N)oc2cc1O was read as S1P2 ag inactive, GALR2 antag inactive, Rev-RRE block 70, S1P2 blocker inactive, EphB4 antag inactive and GALR2 ag inactive.
O=C(NC(Nc1ncc(S(=O)(=O)c2ccc([N+](=O)[O-])cc2)s1)(C(F)(F)F)C(F)(F)F)c1ccc(Cl)cc1 was read as S1P2 ag inactive, GALR2 antag inactive, Rev-RRE block inactive, S1P2 blocker 47, EphB4 antag inactive and GALR2 ag inactive.
For Cc1cc(/C=C2\SC(=S)N(Cc3ccco3)C2=O)c(C)n1-c1cccnc1 the results were S1P2 ag inactive, GALR2 antag inactive, Rev-RRE block 95.0[fluorescence artefact?], S1P2 blocker inactive, EphB4 antag inactive and GALR2 ag inactive.
For Cc1ccnc(SCCn2c(N3CCCCC3)nc3c2c(=O)n(C)c(=O)n3C)n1 the results were S1P2 ag inactive, GALR2 antag inactive, Rev-RRE block inactive, S1P2 blocker inactive, EphB4 antag 19.6 and GALR2 ag inactive.
`O=C(Nc1ncc(S(=O)(=O)c2ccc([N+](=O)[O-])cc2)s1)c1cccc2ccccc12` gave GALR2 antag inactive and GALR2 ag inactive.
Screening O=C1N/C(=C\c2ccc(N3CCOCC3)c(F)c2)C(=O)N1Cc1ccccc1 returned S1P2 ag inactive, GALR2 antag inactive, Rev-RRE block inactive, S1P2 blocker inactive, EphB4 antag inactive and GALR2 ag inactive.
`O=C(Nc1ccc2c(c1)OCO2)C1CC(c2ccc(F)cc2)=NO1` (stereo not drawn) gave S1P2 ag inactive, GALR2 antag inactive, Rev-RRE block inactive, S1P2 blocker inactive, EphB4 antag 20 and GALR2 ag inactive.
For CC1(C)Cc2c(c(N3CCOCC3)nc3sc(-c4ccc(C(=O)O)o4)c(N)c23)CO1 the results were S1P2 ag inactive, GALR2 antag inactive, Rev-RRE block 40.2, S1P2 blocker inactive, EphB4 antag inactive and GALR2 ag inactive.
For COC(=O)C1C(O)=C(C=NCC(C)N=CC2=C(O)C(C(=O)OC)C(C)(C)CC2=O)C(=O)CC1(C)C (stereo not drawn) the results were S1P2 ag inactive, GALR2 antag inactive, Rev-RRE block inactive, S1P2 blocker inactive, EphB4 antag inactive and GALR2 ag inactive.

Compound activity as filed in PubChem.
